Drawing on ChEMBL document CHEMBL1221381, “Heterocyclic compounds and aromatic diglycosides from Bretschneidera sinensis” (J Nat Prod, 2010), this text covers IC50 and inhibition of growth for six molecules.

Experiment [1] deals with NCI-H446. The experiment is described as follows: Cytotoxicity against human NCI-H446 cells after 72 hrs by MTT assay. In kind it is functional, cell-based. To be noted: NCI-H446, 72 h. In short, it runs like this:
(§1)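 Test samples (>95% pure) were dissolved in DMSO and diluted with PBS to a 1000 µg mL-1 solution. This was serially diluted in PBS to 100–3.125 µg mL-1 solutions. Human cells were seeded at (4-6) × 10^4 cells/mL, and 10 µL/well of sample was added 24 h after seeding. Plates were incubated 72 h at 37 °C in humidified 5% CO2. Viability was read by MTT at 570 nm. Doxorubicin served as positive control.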

Experiment [2] in a line: Cytotoxicity against human PC3M cells at 100 ug/ml after 72 hrs by MTT assay. It counts as functional. The settings on record: PC-3M, read-out: GI. A digest of the protocol:
as §1
On the technique in general: Tetrazolium assays rely on reduction of a dye to a coloured formazan, in cell work by metabolically active cells.

Experiment [3] concerns HL-60. As to the kind of experiment: Cytotoxicity against human HL60 cells at 100 ug/ml after 72 hrs by MTT assay. It counts as functional. The settings on record: HL-60, 72 h, read-out: GI. In short, it runs like this: as §1
For experiment [4], the system named is HL-60. As to the kind of experiment: Cytotoxicity against human HL60 cells after 72 hrs by MTT assay. It counts as functional, cell-based. The settings on record: HL-60, 72 h. In short, it runs like this: as §1
Experiment [5] relates to NCI-H446. The experiment is described as follows: Cytotoxicity against human NCI-H446 cells at 100 ug/ml after 72 hrs by MTT assay. It counts as functional. To be noted: NCI-H446, 72 h, read-out: GI. In short, it runs like this:
as §1

Experiment [6] concerns HCT-116. The experiment is described as follows: Cytotoxicity against human HCT116 cells after 72 hrs by MTT assay. It counts as functional, cell-based. The settings on record: HCT-116, 72 h. A digest of the protocol: as §1
Experiment [7] can be described thus: Cytotoxicity against human PC3M cells after 72 hrs by MTT assay. In kind it is functional, cell-based. To be noted: PC-3M. In short, it runs like this: as §1
The subject of experiment [8] is HCT-116. The experiment is described as follows: Cytotoxicity against human HCT116 cells at 100 ug/ml after 72 hrs by MTT assay. It counts as functional. To be noted: HCT-116, 72 h, read-out: GI. In short, it runs like this:
as §1

Each structure is given as a SMILES string. Values after ≈ are worked out from the molar mass of the structure shown. Bounds are passed on as bounds.

By IC50 is commonly meant the concentration at which inhibition is half-maximal. Turning to `COc1cc(C=O)ccc1O[C@@H]1O[C@H](CO[C@@H]2OC[C@](O)(CO)[C@H]2O)[C@@H](O)[C@H](O)[C@H]1O` [BRETSCHNEIDEROSIDE A], the IC50 (with NCI-H446 [1]; with HL-60 [4]; with HCT-116 [6]; in experiment [7]) was over 100 µg/mL each time. For the same molecule, the inhibition of growth at 100 µg/mL in experiment [2] was 0%; in the experiment on HL-60 [3], 0.14%; in the experiment with NCI-H446 [5], 29.7%; with HCT-116 [8], 0%.
Take `COc1cc(CO[C@@H]2O[C@H](CO[C@@H]3OC[C@](O)(CO)[C@H]3O)[C@@H](O)[C@H](O)[C@H]2O)ccc1O` [BRETSCHNEIDEROSIDE C]: the IC50 (in the experiment with NCI-H446 [1]; in the experiment with HL-60 [4]; with HCT-116 [6]; in experiment [7]) was over 100 µg/mL in each case. Besides, the inhibition of growth at 100 µg/mL came out at 6.35% in experiment [2], 5.68% in the experiment on HL-60 [3], 40.7% in the experiment with NCI-H446 [5] and 9.3% in the experiment with HCT-116 [8].
For the molecule `COc1cccc2c1C(=O)c1c(O)c3c(c(O)c1C2=O)C[C@@](O)(C(=O)CO)C[C@@H]3O[C@H]1C[C@H](N)[C@H](O)[C@H](C)O1` [DOXORUBICIN], the 50% inhibitory concentration (IC50) with NCI-H446 [1] is 0.0248 µg/mL (≈ 0.0456 µM); in the experiment on HL-60 [4] it was 0.457 µg/mL (≈ 0.841 µM); in the experiment with HCT-116 [6], 0.286 µg/mL (≈ 0.526 µM); in experiment [7], under 0.001 µg/mL. Besides, the inhibition of growth at 100 µg/mL was found to be 96.4% in experiment [2], 94.7% with HL-60 [3], 91.2% with NCI-H446 [5] and 93.1% in the experiment on HCT-116 [8].
For the molecule `COc1cc2sc(=S)n(C)c(=O)c2cc1O` [BRETSCHNEIDERAZINE A], the IC50 is 79.2 µg/mL (≈ 310 µM) in the experiment with NCI-H446 [1], over 100 µg/mL in the experiment with HL-60 [4], over 100 µg/mL in the experiment on HCT-116 [6] and over 100 µg/mL in experiment [7]. Moreover, the inhibition of growth at 100 µg/mL stood at 29.4% in experiment [2], 9.91% in the experiment on HL-60 [3], 53.9% in the experiment on NCI-H446 [5] and 0% in the experiment on HCT-116 [8].
On to `COc1ccc2c(=O)n(C)c(=S)sc2c1OC` [BRETSCHNEIDERAZINE B], for which the IC50 in the experiment with NCI-H446 [1] was 60.2 µg/mL (≈ 224 µM); with HL-60 [4], over 100 µg/mL; in the experiment on HCT-116 [6], over 100 µg/mL; in experiment [7] it was over 100 µg/mL. Further, the inhibition of growth at 100 µg/mL was determined as 0% in experiment [2], 8.04% in the experiment on HL-60 [3], 41.3% in the experiment with NCI-H446 [5] and 0% in the experiment on HCT-116 [8].
For the molecule `O=Cc1ccc(O[C@@H]2O[C@H](CO[C@@H]3OC[C@](O)(CO)[C@H]3O)[C@@H](O)[C@H](O)[C@H]2O)c(O)c1` [BRETSCHNEIDEROSIDE B], the IC50 (with NCI-H446 [1]; in the experiment with HL-60 [4]; with HCT-116 [6]; in experiment [7]) was over 100 µg/mL each time. Besides, the inhibition of growth at 100 µg/mL in experiment [2] was found to be 0%; with HL-60 [3] it was 7.25%; with NCI-H446 [5], 38.4%; in the experiment with HCT-116 [8], 0%.
